≈ marks a conversion by molar mass, not a printed value. Calls of active or inactive are those of the source. No cut-off for these calls is given here.
How the values were obtained:
Candida albicans [1] = assay: Antifungal activity against Candida albicans ATCC 10231 assessed as fungal growth inhibition by double dilution method; format: functional
In short: (§1)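 Broth microdilution after CLSI M27-A3/M38-A2 with minor changes. Single colony grown overnight in YPD at 35 °C, 200 rpm. Compound final range 0.06-31.3 µg/mL; incubated 48 h at 35 °C.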

Candida albicans [2] = assay: Antifungal activity against Candida albicans ATCC 64124 assessed as fungal growth inhibition by double dilution method; format: functional
In short: (§2)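 Broth microdilution after CLSI M27-A3/M38-A2 with minor modifications. A single colony was grown overnight in YPD at 35 °C with shaking at 200 rpm. Cells were mixed 1:1 with compound (final 0.06-31.3 µg/mL, from DMSO stocks) and incubated 48 h at 35 °C.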

Candida albicans [3] = assay: Antifungal activity against itraconazole/fluconazole susceptible Candida albicans ATCC MYA-2876 assessed as fungal growth inhibition by double dilution method; format: functional; in short: as §2
Candida albicans [4] = assay: Antifungal activity against itraconazole/fluconazole resistant Candida albicans ATCC 90819 assessed as fungal growth inhibition by double dilution method; format: functional; in short: as §2
Candida albicans [5] = assay: Antifungal activity against itraconazole/fluconazole susceptible Candida albicans ATCC MYA-2310 assessed as fungal growth inhibition by double dilution method; format: functional; in short: as §2
Candida albicans [6] = assay: Antifungal activity against itraconazole/fluconazole resistant Candida albicans ATCC MYA-1237 assessed as fungal growth inhibition by double dilution method; format: functional; in short: as §2
Candida albicans [7] = assay: Antifungal activity against itraconazole/fluconazole resistant Candida albicans ATCC MYA-1003 assessed as fungal growth inhibition by double dilution method; format: functional; in short: as §2
Nakaseomyces glabratus [8] = assay: Antifungal activity against Candida glabrata ATCC 2001 assessed as fungal growth inhibition by double dilution method; format: functional; in short: as §1
Pichia kudriavzevii [9] = assay: Antifungal activity against Pichia kudriavzevii ATCC 6258 assessed as fungal growth inhibition by double dilution method; format: functional; in short: as §1
Nakaseomyces glabratus [10] = assay: Antifungal activity against Candida glabrata ATCC 22019 assessed as fungal growth inhibition by double dilution method; format: functional; in short: as §1
[Candida] auris [11] = Antifungal activity against Candida auris AR Bank # 0384 assessed as fungal growth inhibition by double dilution method; format: functional; conditions: Candidozyma auris; in short: as §1
[Candida] auris [12] = Antifungal activity against Candida auris AR Bank # 0390 assessed as fungal growth inhibition by double dilution method; format: functional; conditions: Candidozyma auris; in short: as §1
Cryptococcus neoformans = assay: Antifungal activity against Cryptococcus neoformans ATCC MYA-895 assessed as fungal growth inhibition by double dilution method; format: functional; in short: as §1
Aspergillus terreus = assay: Antifungal activity against Aspergillus terreus ATCC MYA-3633 assessed as fungal growth inhibition by double dilution method; format: functional
Aspergillus fumigatus [13] = assay: Antifungal activity against Aspergillus fumigatus NRRL 163 assessed as fungal growth inhibition by double dilution method; format: functional
Aspergillus flavus = assay: Antifungal activity against Aspergillus flavus ATCC MYA-3631 assessed as fungal growth inhibition by double dilution method; format: functional
Aspergillus nidulans = assay: Antifungal activity against Aspergillus nidulans ATCC 38163 assessed as fungal growth inhibition by double dilution method; format: functional
Aspergillus fumigatus [14] = assay: Antifungal activity against Aspergillus fumigatus NRRL 5109 assessed as fungal growth inhibition by double dilution method; format: functional
Aspergillus fumigatus [15] = assay: Antifungal activity against Aspergillus fumigatus NRRL 6113 assessed as fungal growth inhibition by double dilution method; format: functional
[Candida] auris [16] = Antifungal activity against Candida auris AR Bank # 381 assessed as fungal growth inhibition by double dilution method; format: functional; conditions: Candidozyma auris; in short: as §1
[Candida] auris [17] = Antifungal activity against Candida auris AR Bank # 382 assessed as fungal growth inhibition by double dilution method; format: functional; conditions: Candidozyma auris; in short: as §1
[Candida] auris [18] = Antifungal activity against Candida auris AR Bank # 383 assessed as fungal growth inhibition by double dilution method; format: functional; conditions: Candidozyma auris; in short: as §1
[Candida] auris [19] = Antifungal activity against Candida auris AR Bank # 384 assessed as fungal growth inhibition by double dilution method; format: functional; conditions: Candidozyma auris; in short: as §1
[Candida] auris [20] = Antifungal activity against Candida auris AR Bank # 385 assessed as fungal growth inhibition by double dilution method; format: functional; conditions: Candidozyma auris; in short: as §1
[Candida] auris [21] = Antifungal activity against Candida auris AR Bank # 386 assessed as fungal growth inhibition by double dilution method; format: functional; conditions: Candidozyma auris; in short: as §1
[Candida] auris [22] = Antifungal activity against Candida auris AR Bank # 387 assessed as fungal growth inhibition by double dilution method; format: functional; conditions: Candidozyma auris; in short: as §1
[Candida] auris [23] = Antifungal activity against Candida auris AR Bank # 388 assessed as fungal growth inhibition by double dilution method; format: functional; conditions: Candidozyma auris; in short: as §1
[Candida] auris [24] = Antifungal activity against Candida auris AR Bank # 389 assessed as fungal growth inhibition by double dilution method; format: functional; conditions: Candidozyma auris; in short: as §1
[Candida] auris [25] = Antifungal activity against Candida auris AR Bank # 390 assessed as fungal growth inhibition by double dilution method; format: functional; conditions: Candidozyma auris; in short: as §1
Candida duobushaemulonii [26] = assay: Antifungal activity against Candida duobushaemulonii AR Bank # 391 assessed as fungal growth inhibition by double dilution method; format: functional; conditions: Candidozyma duobushaemuli; in short: as §1
Candida duobushaemulonii [27] = assay: Antifungal activity against Candida duobushaemulonii AR Bank # 392 assessed as fungal growth inhibition by double dilution method; format: functional; conditions: Candidozyma duobushaemuli; in short: as §1
[Candida] haemuloni [28] = Antifungal activity against Candida haemulonii AR Bank # 393 assessed as fungal growth inhibition by double dilution method; format: functional; conditions: Candidozyma haemuli; in short: as §1
Candida duobushaemulonii [29] = assay: Antifungal activity against Candida duobushaemulonii AR Bank # 394 assessed as fungal growth inhibition by double dilution method; format: functional; conditions: Candidozyma duobushaemuli; in short: as §1
[Candida] haemuloni [30] = Antifungal activity against Candida haemulonii AR Bank # 395 assessed as fungal growth inhibition by double dilution method; format: functional; conditions: Candidozyma haemuli; in short: as §1
Kodamaea ohmeri = assay: Antifungal activity against Kodamaea ohmeri AR Bank # 396 assessed as fungal growth inhibition by double dilution method; format: functional; in short: as §1
Pichia kudriavzevii [31] = assay: Antifungal activity against Pichia kudriavzevii AR Bank # 397 assessed as fungal growth inhibition by double dilution method; format: functional; in short: as §1
Clavispora lusitaniae = assay: Antifungal activity against Clavispora lusitaniae AR Bank # 398 assessed as fungal growth inhibition by double dilution method; format: functional; in short: as §1
Saccharomyces cerevisiae [32] = assay: Antifungal activity against Saccharomyces cerevisiae AR Bank # 399 assessed as fungal growth inhibition by double dilution method; format: functional; in short: as §1
Saccharomyces cerevisiae [33] = assay: Antifungal activity against Saccharomyces cerevisiae AR Bank # 400 assessed as fungal growth inhibition by double dilution method; format: functional; in short: as §1
Candida albicans [34] = assay: Antibiofilm activity against Candida albicans ATCC 10231 assessed as reduction in biofilm production at 1.96 to 3.9 microg/ml by biofilm formation assay; format: functional, organism-based; conditions: dose 1.96-3.9 µg/ml

Compound	MIC (Candida albicans [1])	MIC (Candida albicans [2])	MIC (Candida albicans [3])	MIC (Candida albicans [4])	MIC (Candida albicans [5])	MIC (Candida albicans [6])	MIC (Candida albicans [7])	MIC (Nakaseomyces glabratus [8])	MIC (Pichia kudriavzevii [9])	MIC (Nakaseomyces glabratus [10])	MIC ([Candida] auris [11])	MIC ([Candida] auris [12])	MIC (Cryptococcus neoformans)	MIC (Aspergillus terreus)	MIC (Aspergillus fumigatus [13])	MIC (Aspergillus flavus)	MIC (Aspergillus nidulans)	MIC (Aspergillus fumigatus [14])	MIC (Aspergillus fumigatus [15])	MIC ([Candida] auris [16])	also measured
O=C(NNc1cc(Cl)cc(Cl)c1)c1ccccn1	0.24 µg/mL (≈ 0.851 µM)	1.95 µg/mL (≈ 6.91 µM)	1.95 µg/mL (≈ 6.91 µM)	0.98 µg/mL (≈ 3.47 µM)	1.95 µg/mL (≈ 6.91 µM)	3.9 µg/mL (≈ 13.8 µM)	1.95 µg/mL (≈ 6.91 µM)	7.8 µg/mL (≈ 27.6 µM)	0.98 µg/mL (≈ 3.47 µM)	1.95 µg/mL (≈ 6.91 µM)	7.8 µg/mL (≈ 27.6 µM)	1.95 µg/mL (≈ 6.91 µM)	0.49 µg/mL (≈ 1.74 µM)	1.95 µg/mL (≈ 6.91 µM)	> 31.3 µg/mL	> 31.3 µg/mL	0.49 µg/mL (≈ 1.74 µM)	> 31.3 µg/mL	> 31.3 µg/mL	3.9 µg/mL (≈ 13.8 µM)	MIC ([Candida] auris [17]): 0.98 µg/mL (≈ 3.47 µM); MIC ([Candida] auris [18]): 1.95 µg/mL (≈ 6.91 µM); MIC ([Candida] auris [19]): 7.8 µg/mL (≈ 27.6 µM); MIC ([Candida] auris [20]): 1.95 µg/mL (≈ 6.91 µM); MIC ([Candida] auris [21]): 0.98 µg/mL (≈ 3.47 µM); MIC ([Candida] auris [22]): 0.98 µg/mL (≈ 3.47 µM); MIC ([Candida] auris [23]): 3.9 µg/mL (≈ 13.8 µM); MIC ([Candida] auris [24]): 1.95 µg/mL (≈ 6.91 µM); MIC ([Candida] auris [25]): 3.9 µg/mL (≈ 13.8 µM); MIC (Candida duobushaemulonii [26]): 0.98 µg/mL (≈ 3.47 µM); MIC (Candida duobushaemulonii [27]): 0.98 µg/mL (≈ 3.47 µM); MIC ([Candida] haemuloni [28]): 0.24 µg/mL (≈ 0.851 µM); MIC (Candida duobushaemulonii [29]): 0.49 µg/mL (≈ 1.74 µM); MIC ([Candida] haemuloni [30]): 0.24 µg/mL (≈ 0.851 µM); MIC (Kodamaea ohmeri): 0.49 µg/mL (≈ 1.74 µM); MIC (Pichia kudriavzevii [31]): 0.49 µg/mL (≈ 1.74 µM); MIC (Clavispora lusitaniae): 3.9 µg/mL (≈ 13.8 µM); MIC (Saccharomyces cerevisiae [32]): 3.9 µg/mL (≈ 13.8 µM); MIC (Saccharomyces cerevisiae [33]): 3.9 µg/mL (≈ 13.8 µM); Activity (Candida albicans [34]): inactive
O=C(NNc1ccc(Cl)cc1)c1ccccn1	0.12 µg/mL (≈ 0.484 µM)	0.98 µg/mL (≈ 3.96 µM)	1.95 µg/mL (≈ 7.87 µM)	0.24 µg/mL (≈ 0.969 µM)	0.98 µg/mL (≈ 3.96 µM)	0.98 µg/mL (≈ 3.96 µM)	0.98 µg/mL (≈ 3.96 µM)	1.95 µg/mL (≈ 7.87 µM)	1.95 µg/mL (≈ 7.87 µM)	3.9 µg/mL (≈ 15.7 µM)	1.95 µg/mL (≈ 7.87 µM)	1.95 µg/mL (≈ 7.87 µM)	0.49 µg/mL (≈ 1.98 µM)	3.9 µg/mL (≈ 15.7 µM)	> 31.3 µg/mL	31.3 µg/mL (≈ 126 µM)	0.49 µg/mL (≈ 1.98 µM)	7.8 µg/mL (≈ 31.5 µM)	15.6 µg/mL (≈ 63 µM)	1.95 µg/mL (≈ 7.87 µM)	MIC ([Candida] auris [17]): 3.9 µg/mL (≈ 15.7 µM); MIC ([Candida] auris [18]): 1.95 µg/mL (≈ 7.87 µM); MIC ([Candida] auris [19]): 1.95 µg/mL (≈ 7.87 µM); MIC ([Candida] auris [20]): 1.95 µg/mL (≈ 7.87 µM); MIC ([Candida] auris [21]): 0.98 µg/mL (≈ 3.96 µM); MIC ([Candida] auris [22]): 1.95 µg/mL (≈ 7.87 µM); MIC ([Candida] auris [23]): 1.95 µg/mL (≈ 7.87 µM); MIC ([Candida] auris [24]): 0.98 µg/mL (≈ 3.96 µM); MIC ([Candida] auris [25]): 1.95 µg/mL (≈ 7.87 µM); MIC (Candida duobushaemulonii [26]): 0.98 µg/mL (≈ 3.96 µM); MIC (Candida duobushaemulonii [27]): 0.98 µg/mL (≈ 3.96 µM); MIC ([Candida] haemuloni [28]): 0.49 µg/mL (≈ 1.98 µM); MIC (Candida duobushaemulonii [29]): 0.4 µg/mL (≈ 1.61 µM); MIC ([Candida] haemuloni [30]): 0.12 µg/mL (≈ 0.484 µM); MIC (Kodamaea ohmeri): 0.24 µg/mL (≈ 0.969 µM); MIC (Pichia kudriavzevii [31]): 0.24 µg/mL (≈ 0.969 µM); MIC (Clavispora lusitaniae): 0.98 µg/mL (≈ 3.96 µM); MIC (Saccharomyces cerevisiae [32]): 0.98 µg/mL (≈ 3.96 µM); MIC (Saccharomyces cerevisiae [33]): 0.98 µg/mL (≈ 3.96 µM); Activity (Candida albicans [34]): Active
